Assay results taken from PubChem BioAssay AID493037 (Johns Hopkins Ion Channel Center, 2011).

Target: Potassium voltage-gated channel subfamily KQT member 2 (Rattus norvegicus) (UniProt O88943)
Experiment: rat KCNQ2 channel activators, dose response, cell-based, FluxOR thallium flux, mode of action (AID 493037)
Settings: KCNQ2-expressing cells, FluxOR thallium flux fluorescence
In short: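 Test system: CHO cells expressing KCNQ2 potassium channel, loaded with FluxOR dye; Incubation: compound pre-incubation 20 min at room temperature; Measured by: thallium-flux fluorescence using FluxOR thallium-sensitive dye.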

Chain of Potassium voltage-gated channel subfamily KQT member 2 (Rattus norvegicus) (O88943 whole entry, looked up): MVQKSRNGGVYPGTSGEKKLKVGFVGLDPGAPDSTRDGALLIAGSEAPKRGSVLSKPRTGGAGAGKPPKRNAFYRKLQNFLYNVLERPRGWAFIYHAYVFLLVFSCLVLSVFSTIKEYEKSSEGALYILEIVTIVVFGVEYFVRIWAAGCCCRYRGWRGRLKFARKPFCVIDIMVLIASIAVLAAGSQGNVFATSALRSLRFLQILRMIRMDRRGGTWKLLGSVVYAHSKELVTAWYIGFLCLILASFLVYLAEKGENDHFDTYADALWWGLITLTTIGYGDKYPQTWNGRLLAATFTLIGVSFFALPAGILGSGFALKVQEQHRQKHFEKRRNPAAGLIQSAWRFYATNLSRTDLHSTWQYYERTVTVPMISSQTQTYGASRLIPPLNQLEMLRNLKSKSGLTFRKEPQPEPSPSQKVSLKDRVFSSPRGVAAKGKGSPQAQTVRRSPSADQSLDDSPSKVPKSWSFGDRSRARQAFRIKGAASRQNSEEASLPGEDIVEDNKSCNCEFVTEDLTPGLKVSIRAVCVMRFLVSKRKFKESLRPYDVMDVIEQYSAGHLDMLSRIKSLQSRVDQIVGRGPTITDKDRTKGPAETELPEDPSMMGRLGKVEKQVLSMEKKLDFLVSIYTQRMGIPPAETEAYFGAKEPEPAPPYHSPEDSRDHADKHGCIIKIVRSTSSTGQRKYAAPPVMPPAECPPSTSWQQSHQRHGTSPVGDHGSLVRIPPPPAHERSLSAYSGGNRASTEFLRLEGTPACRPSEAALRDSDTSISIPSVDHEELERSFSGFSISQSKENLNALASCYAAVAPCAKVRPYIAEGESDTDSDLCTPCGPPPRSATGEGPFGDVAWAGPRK

| SMILES | EC50 |
| --- | --- |
| Cc1cc(C)c(NC(=O)CC(C)(C)C)c(Cl)c1 | 2100 nM |
| CCCCC(=O)Nc1c(C)cc(C)cc1Cl | 3750 nM |

More lines, now with the values ahead:

| EC50 | SMILES |
| --- | --- |
| 359 nM | Cc1cc(C)c(NC(=O)C2CC3CCC2C3)c(C)c1 (stereo not given) |
| 2050 nM | Cc1cccc(C)c1NC(=O)C1CC2CCC1C2 (stereo not given) |
| 1050 nM | Cc1ccc(C)c(NC(=O)C2CC3CCC2C3)c1 (stereo not given) |
